Measured values published in ChEMBL document CHEMBL1149786, “Synthesis and antihypertensive effects of new methylthiomorpholinphenol derivatives” (2008).
Activity calls are given as the source filed them. No cut-off for these calls is given here.

Columns and labels:
Rattus norvegicus [1] = assay: Hypotensive effect in anesthetized Wistar rat arterial pressure model assessed as decrease in heart rate at 0.01 mg/kg administered through femoral vein; assay type: functional, organism-based; parameters: dose 0.01 mg/kg
How it was run: (§1)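 Male Wistar rats (280–320 g) under sodium pentobarbital (45 mg/kg, ip), tracheotomised. Right carotid cannulated (PE50) to a pressure transducer recording systolic, diastolic and mean arterial pressure and heart rate. Cumulative iv doses via femoral vein every 5 min: test series 0.0001–10 mg/kg, reference drugs 0.0001–1.0 mg/kg, n = 5. Change measured from pre-dose basal; ED50 taken from a fitted dose–effect model.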

Rattus norvegicus [2] = assay: Hypotensive effect in anesthetized Wistar rat arterial pressure model assessed as decrease in heart rate at 0.1 mg/kg administered through femoral vein; assay type: functional, organism-based; parameters: dose 0.1 mg/kg; how it was run: as §1
Rattus norvegicus [3] = assay: Hypotensive effect in anesthetized Wistar rat arterial pressure model assessed as decrease in heart rate at 1.0 mg/kg administered through femoral vein; assay type: functional, organism-based; parameters: dose 1 mg/kg; how it was run: as §1
Rattus norvegicus [4] = assay: Hypotensive effect in anesthetized Wistar rat arterial pressure model assessed as decrease in heart rate at 10.0 mg/kg administered through femoral vein; assay type: functional, organism-based; parameters: dose 10 mg/kg; how it was run: as §1
Rattus norvegicus [5] = assay: Hypotensive effect in anesthetized Wistar rat arterial pressure model assessed as decrease in heart rate at 3.1 mg/kg administered through femoral vein; assay type: functional, organism-based; parameters: dose 3.1 mg/kg; how it was run: as §1
Rattus norvegicus [6] = assay: Antihypertensive effect in anesthetized Wistar rat; assay type: functional; how it was run: as §1
Rattus norvegicus [7] = assay: Antihypertensive effect in spontaneous hypertensive Wistar rat model assessed as maximum decrease in systolic arterial pressure at 1.0 mg/kg, po after 60 mins; assay type: functional, Artery
How it was run: (§2)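 Conscious spontaneously hypertensive rats given a single oral dose of 1.0 mg/kg. Systolic and diastolic pressure and heart rate followed over 2.0 h. The largest fall from baseline and the time at which it occurred were recorded for each variable.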

Rattus norvegicus [8] = assay: Antihypertensive effect in spontaneous hypertensive Wistar rat model assessed as maximum decrease in diastolic arterial pressure at 1.0 mg/kg, po after 60 mins; assay type: functional, Artery; how it was run: as §2
Rattus norvegicus [9] = assay: Antihypertensive effect in spontaneous hypertensive Wistar rat model assessed as maximum decrease in heart rate per min at 1.0 mg/kg, po after 120 mins; assay type: functional; how it was run: as §2
Rattus norvegicus [10] = assay: Hypotensive effect in anesthetized Wistar rat arterial pressure model at 1.0 mg/kg administered through femoral vein; assay type: functional, organism-based; parameters: dose 1 mg/kg; conditions: Artery; how it was run: as §1
Rattus norvegicus [11] = assay: Hypotensive effect in anesthetized Wistar rat arterial pressure model at 3.1 mg/kg administered through femoral vein; assay type: functional, organism-based; parameters: dose 3.1 mg/kg; conditions: Artery; how it was run: as §1
Rattus norvegicus [12] = assay: Hypotensive effect in anesthetized Wistar rat arterial pressure model at 10.0 mg/kg administered through femoral vein; assay type: functional, organism-based; parameters: dose 10 mg/kg; conditions: Artery; how it was run: as §1
Rattus norvegicus [13] = assay: Hypotensive effect in anesthetized Wistar rat arterial pressure model assessed as decrease in heart rate at 0.0001 mg/kg administered through femoral vein; assay type: functional, organism-based; parameters: dose 0.0001 mg/kg; how it was run: as §1
Rattus norvegicus [14] = assay: Hypotensive effect in anesthetized Wistar rat arterial pressure model assessed as decrease in heart rate at 0.001 mg/kg administered through femoral vein; assay type: functional, organism-based; parameters: dose 0.001 mg/kg; how it was run: as §1
Rattus norvegicus [15] = assay: Antihypertensive effect in spontaneous hypertensive Wistar rat model assessed as maximum decrease in systolic arterial pressure at 1.0 mg/kg, po after 100 mins; assay type: functional, Artery; how it was run: as §2
Rattus norvegicus [16] = assay: Antihypertensive effect in spontaneous hypertensive Wistar rat model assessed as maximum decrease in diastolic arterial pressure at 1.0 mg/kg, po after 100 mins; assay type: functional, Artery; how it was run: as §2
Rattus norvegicus [17] = assay: Antihypertensive effect in spontaneous hypertensive Wistar rat model assessed as maximum decrease in heart rate per min at 1.0 mg/kg, po after 110 mins; assay type: functional; how it was run: as §2
Rattus norvegicus [18] = assay: Antihypertensive effect in anesthetized Wistar rat assessed as change mean arterial pressure at 10.0 mg/kg administered through femoral vein; assay type: functional, Artery; how it was run: as §1
Rattus norvegicus [19] = assay: Antihypertensive effect in anesthetized Wistar rat assessed as change systolic arterial pressure at 10.0 mg/kg administered through femoral vein; assay type: functional, Artery; how it was run: as §1
Rattus norvegicus [20] = assay: Antihypertensive effect in anesthetized Wistar rat assessed as change diastolic arterial pressure at 10.0 mg/kg administered through femoral vein; assay type: functional, Artery; how it was run: as §1
Rattus norvegicus [21] = assay: Antihypertensive effect in spontaneous hypertensive Wistar rat model assessed as maximum decrease in systolic arterial pressure at 1.0 mg/kg, po after 80 mins; assay type: functional, Artery; how it was run: as §2
Rattus norvegicus [22] = assay: Antihypertensive effect in spontaneous hypertensive Wistar rat model assessed as maximum decrease in diastolic arterial pressure at 1.0 mg/kg, po after 80 mins; assay type: functional, Artery; how it was run: as §2
Rattus norvegicus [23] = assay: Antihypertensive effect in spontaneous hypertensive Wistar rat model assessed as maximum decrease in heart rate per min at 1.0 mg/kg, po after 80 mins; assay type: functional; how it was run: as §2
Rattus norvegicus [24] = assay: Antihypertensive effect in anesthetized Wistar rat assessed as reduction of systolic arterial pressure at 1 mg/kg administered through femoral vein; assay type: functional, organism-based; parameters: dose 1 mg/kg; conditions: Artery; how it was run: as §1
Rattus norvegicus [25] = assay: Antihypertensive effect in anesthetized Wistar rat assessed as reduction of diastolic arterial pressure at 1 mg/kg administered through femoral vein; assay type: functional, organism-based; parameters: dose 1 mg/kg; conditions: Artery; how it was run: as §1
Rattus norvegicus [26] = assay: Antihypertensive effect in spontaneous hypertensive Wistar rat model assessed as maximum decrease in systolic arterial pressure at 1.0 mg/kg, po after 50 mins; assay type: functional, Artery; how it was run: as §2
Rattus norvegicus [27] = assay: Antihypertensive effect in spontaneous hypertensive Wistar rat model assessed as maximum decrease in heart rate per min at 1.0 mg/kg, po after 70 mins; assay type: functional; how it was run: as §2
Rattus norvegicus [28] = assay: Hypotensive effect in anesthetized Wistar rat arterial pressure model at 0.001 mg/kg administered through femoral vein; assay type: functional, organism-based; parameters: dose 0.001 mg/kg; conditions: Artery; how it was run: as §1
Rattus norvegicus [29] = assay: Hypotensive effect in anesthetized Wistar rat arterial pressure model at 0.1 mg/kg administered through femoral vein; assay type: functional, organism-based; parameters: dose 0.1 mg/kg; conditions: Artery; how it was run: as §1
Rattus norvegicus [30] = assay: Hypotensive effect in anesthetized Wistar rat arterial pressure model at 0.0001 mg/kg administered through femoral vein; assay type: functional, organism-based; parameters: dose 0.0001 mg/kg; conditions: Artery; how it was run: as §1
Rattus norvegicus [31] = assay: Antihypertensive effect in anesthetized Wistar rat assessed as reduction of mean arterial pressure at 1 mg/kg administered through femoral vein; assay type: functional, organism-based; parameters: dose 1 mg/kg; conditions: Artery
How it was run: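 Male Wistar rats (280–320 g) anesthetized with sodium pentobarbital (45 mg/kg ip), tracheotomized; right carotid artery cannulated to a pressure transducer recording systolic, diastolic and mean arterial pressure and heart rate. Compounds given IV via femoral vein as cumulative dose–effect curve (0.0001–10 mg/kg), doses every five minutes; n = 5.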

Rattus norvegicus [32] = assay: Antihypertensive effect in spontaneous hypertensive Wistar rat model assessed as maximum decrease in systolic arterial pressure at 1.0 mg/kg, po after 90 mins; assay type: functional, Artery; how it was run: as §2
Rattus norvegicus [33] = assay: Antihypertensive effect in spontaneous hypertensive Wistar rat model assessed as maximum decrease in diastolic arterial pressure at 1.0 mg/kg, po after 90 mins; assay type: functional, Artery; how it was run: as §2
Rattus norvegicus [34] = assay: Antihypertensive effect in spontaneous hypertensive Wistar rat model assessed as maximum decrease in heart rate per min at 1.0 mg/kg, po after 100 mins; assay type: functional; how it was run: as §2
Rattus norvegicus [35] = assay: Hypotensive effect in anesthetized Wistar rat arterial pressure model at 0.01 mg/kg administered through femoral vein; assay type: functional, organism-based; parameters: dose 0.01 mg/kg; conditions: Artery; how it was run: as §1

SMILES | Activity (Rattus norvegicus [1]) | Activity (Rattus norvegicus [2]) | Activity (Rattus norvegicus [3]) | Activity (Rattus norvegicus [4]) | Activity (Rattus norvegicus [5]) | ED50 (Rattus norvegicus [6]) [mg/kg] | Activity (Rattus norvegicus [8]) [mmHg] | Activity (Rattus norvegicus [10]) | Activity (Rattus norvegicus [11]) | Activity (Rattus norvegicus [12]) | other results
Oc1cc(O)c(CN2CCSCC2)cc1CN1CCSCC1 | Active | Active | Active | Active | Active | 0.363 | 29.2 |  |  |  | Activity (Rattus norvegicus [7]): 45.6 mmHg; Activity (Rattus norvegicus [9]): 92.5
Oc1ccc(Cl)cc1CN1CCSCC1 | Active |  |  |  |  | 2.21 |  | Active | Active | Active | Activity (Rattus norvegicus [13]): Active; Activity (Rattus norvegicus [14]): Active; Activity (Rattus norvegicus [15]): 73.9 mmHg; Activity (Rattus norvegicus [16]): 46.7 mmHg; Activity (Rattus norvegicus [17]): 72.2
CCCCc1nc(Cl)c(CO)n1Cc1ccc(-c2ccccc2-c2nnn[nH]2)cc1 [LOSARTAN] |  |  |  |  |  | 0.0282 |  |  |  |  | Activity (Rattus norvegicus [18]): 41.31 mmHg; Activity (Rattus norvegicus [19]): 43.62 mmHg; Activity (Rattus norvegicus [20]): 45.64 mmHg; Activity (Rattus norvegicus [21]): 82.3 mmHg; Activity (Rattus norvegicus [22]): 66.3 mmHg; Activity (Rattus norvegicus [23]): 38.37
C[C@H](CS)C(=O)N1CCC[C@H]1C(=O)O [CAPTOPRIL] |  |  |  |  |  | 0.00062 |  |  |  |  | Activity (Rattus norvegicus [24]): Active; Activity (Rattus norvegicus [25]): Active; Activity (Rattus norvegicus [26]): 42 mmHg; Activity (Rattus norvegicus [16]): 36.5 mmHg; Activity (Rattus norvegicus [27]): 52.04
CC(C)(C)c1cc(CN2CCSCC2)c(O)c(CN2CCSCC2)c1 |  |  | Active | Active | Active | 0.411 |  | Active | Active | Active | Activity (Rattus norvegicus [28]): Active; Activity (Rattus norvegicus [29]): Active; Activity (Rattus norvegicus [30]): Active; Activity (Rattus norvegicus [31]): Active; Activity (Rattus norvegicus [32]): 95.8 mmHg; Activity (Rattus norvegicus [33]): 48.2 mmHg; Activity (Rattus norvegicus [34]): 160 beats/min; Activity (Rattus norvegicus [35]): Active
CC(C)(C)c1ccc(O)c(CN2CCSCC2)c1 | Active | Active | Active | Active |  | 1.04 | 31.8 | Active | Active | Active | Activity (Rattus norvegicus [28]): Active; Activity (Rattus norvegicus [29]): Active; Activity (Rattus norvegicus [15]): 71.5 mmHg; Activity (Rattus norvegicus [34]): 148 beats/min
O=C(N[C@H]1CCS[C@H]2CCC[C@@H](C(=O)O)N2C1=O)[C@@H](S)Cc1ccccc1 [OMAPATRILAT] |  |  |  |  |  | 0.0058 |  |  |  |  | 
CC(C)(c1ccc(O)c(CN2CCSCC2)c1)c1ccc(O)c(CN2CCSCC2)c1 | Active | Active | Active | Active | Active | 1.41 | 12.6 | Active | Active | Active | Activity (Rattus norvegicus [30]): Active; Activity (Rattus norvegicus [7]): 28.1 mmHg; Activity (Rattus norvegicus [9]): 106.566
